What was measured:
[1] = target: T1, Beta-3 adrenergic receptor (Homo sapiens, UniProt P13945); assay: Agonist activity at human beta3 adrenergic receptor
How it was run: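 Human β3 receptor agonist EC50 given as the mean of at least two experiments.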
Target sequence in this assay (P13945 whole entry): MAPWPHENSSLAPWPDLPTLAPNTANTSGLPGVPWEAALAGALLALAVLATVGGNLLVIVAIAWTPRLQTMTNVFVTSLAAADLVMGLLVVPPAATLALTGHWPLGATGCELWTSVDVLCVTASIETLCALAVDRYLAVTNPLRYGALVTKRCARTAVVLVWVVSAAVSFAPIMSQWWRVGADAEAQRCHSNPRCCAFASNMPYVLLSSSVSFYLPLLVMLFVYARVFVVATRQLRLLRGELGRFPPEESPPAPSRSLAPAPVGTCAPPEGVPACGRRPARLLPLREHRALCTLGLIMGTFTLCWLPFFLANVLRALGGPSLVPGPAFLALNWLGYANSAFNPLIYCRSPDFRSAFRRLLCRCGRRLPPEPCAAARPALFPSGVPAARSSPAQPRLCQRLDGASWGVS

[2] = target: T1, Beta-3 adrenergic receptor; assay: Agonist activity at human beta3 adrenergic receptor relative to R-(-)-isoproterenol
Target sequence in this assay (P13945 whole entry, looked up): as the sequence (P13945 whole entry) above

[3] = target: Beta-1 adrenergic receptor (Homo sapiens, UniProt P08588); assay: Activity at human beta1 adrenergic receptor
Sequence of Beta-1 adrenergic receptor (P08588 whole entry): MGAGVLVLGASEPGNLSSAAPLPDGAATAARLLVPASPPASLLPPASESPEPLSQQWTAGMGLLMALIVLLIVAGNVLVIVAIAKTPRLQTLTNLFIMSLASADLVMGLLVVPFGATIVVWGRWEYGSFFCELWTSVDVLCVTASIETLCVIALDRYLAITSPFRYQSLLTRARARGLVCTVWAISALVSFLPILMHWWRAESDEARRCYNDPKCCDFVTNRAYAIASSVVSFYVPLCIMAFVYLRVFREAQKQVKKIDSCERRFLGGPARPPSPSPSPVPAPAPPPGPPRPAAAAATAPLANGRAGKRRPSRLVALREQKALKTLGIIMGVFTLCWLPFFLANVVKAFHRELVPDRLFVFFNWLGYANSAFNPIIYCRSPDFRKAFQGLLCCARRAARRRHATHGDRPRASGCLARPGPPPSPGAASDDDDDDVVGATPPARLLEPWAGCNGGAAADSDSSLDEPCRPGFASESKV

[4] = target: Beta-2 adrenergic receptor (Homo sapiens, UniProt P07550); assay: Activity at human beta2 adrenergic receptor
Sequence of Beta-2 adrenergic receptor (P07550 whole entry): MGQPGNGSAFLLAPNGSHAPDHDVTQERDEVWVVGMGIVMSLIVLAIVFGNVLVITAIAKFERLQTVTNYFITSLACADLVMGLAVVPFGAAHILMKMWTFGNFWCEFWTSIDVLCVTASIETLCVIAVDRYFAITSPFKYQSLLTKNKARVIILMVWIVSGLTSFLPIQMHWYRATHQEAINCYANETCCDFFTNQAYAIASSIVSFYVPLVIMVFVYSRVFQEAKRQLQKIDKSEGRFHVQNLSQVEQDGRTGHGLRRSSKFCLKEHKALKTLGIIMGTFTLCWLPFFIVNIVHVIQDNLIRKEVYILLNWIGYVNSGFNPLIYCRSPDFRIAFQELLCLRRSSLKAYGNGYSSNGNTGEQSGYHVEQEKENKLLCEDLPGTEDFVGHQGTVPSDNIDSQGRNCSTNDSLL

[5] = target: Sodium channel protein type 5 subunit alpha (Homo sapiens, UniProt Q14524); assay: Inhibition of human Nav1.5 by electrophysiology method
Sequence of Sodium channel protein type 5 subunit alpha (Q14524 whole entry): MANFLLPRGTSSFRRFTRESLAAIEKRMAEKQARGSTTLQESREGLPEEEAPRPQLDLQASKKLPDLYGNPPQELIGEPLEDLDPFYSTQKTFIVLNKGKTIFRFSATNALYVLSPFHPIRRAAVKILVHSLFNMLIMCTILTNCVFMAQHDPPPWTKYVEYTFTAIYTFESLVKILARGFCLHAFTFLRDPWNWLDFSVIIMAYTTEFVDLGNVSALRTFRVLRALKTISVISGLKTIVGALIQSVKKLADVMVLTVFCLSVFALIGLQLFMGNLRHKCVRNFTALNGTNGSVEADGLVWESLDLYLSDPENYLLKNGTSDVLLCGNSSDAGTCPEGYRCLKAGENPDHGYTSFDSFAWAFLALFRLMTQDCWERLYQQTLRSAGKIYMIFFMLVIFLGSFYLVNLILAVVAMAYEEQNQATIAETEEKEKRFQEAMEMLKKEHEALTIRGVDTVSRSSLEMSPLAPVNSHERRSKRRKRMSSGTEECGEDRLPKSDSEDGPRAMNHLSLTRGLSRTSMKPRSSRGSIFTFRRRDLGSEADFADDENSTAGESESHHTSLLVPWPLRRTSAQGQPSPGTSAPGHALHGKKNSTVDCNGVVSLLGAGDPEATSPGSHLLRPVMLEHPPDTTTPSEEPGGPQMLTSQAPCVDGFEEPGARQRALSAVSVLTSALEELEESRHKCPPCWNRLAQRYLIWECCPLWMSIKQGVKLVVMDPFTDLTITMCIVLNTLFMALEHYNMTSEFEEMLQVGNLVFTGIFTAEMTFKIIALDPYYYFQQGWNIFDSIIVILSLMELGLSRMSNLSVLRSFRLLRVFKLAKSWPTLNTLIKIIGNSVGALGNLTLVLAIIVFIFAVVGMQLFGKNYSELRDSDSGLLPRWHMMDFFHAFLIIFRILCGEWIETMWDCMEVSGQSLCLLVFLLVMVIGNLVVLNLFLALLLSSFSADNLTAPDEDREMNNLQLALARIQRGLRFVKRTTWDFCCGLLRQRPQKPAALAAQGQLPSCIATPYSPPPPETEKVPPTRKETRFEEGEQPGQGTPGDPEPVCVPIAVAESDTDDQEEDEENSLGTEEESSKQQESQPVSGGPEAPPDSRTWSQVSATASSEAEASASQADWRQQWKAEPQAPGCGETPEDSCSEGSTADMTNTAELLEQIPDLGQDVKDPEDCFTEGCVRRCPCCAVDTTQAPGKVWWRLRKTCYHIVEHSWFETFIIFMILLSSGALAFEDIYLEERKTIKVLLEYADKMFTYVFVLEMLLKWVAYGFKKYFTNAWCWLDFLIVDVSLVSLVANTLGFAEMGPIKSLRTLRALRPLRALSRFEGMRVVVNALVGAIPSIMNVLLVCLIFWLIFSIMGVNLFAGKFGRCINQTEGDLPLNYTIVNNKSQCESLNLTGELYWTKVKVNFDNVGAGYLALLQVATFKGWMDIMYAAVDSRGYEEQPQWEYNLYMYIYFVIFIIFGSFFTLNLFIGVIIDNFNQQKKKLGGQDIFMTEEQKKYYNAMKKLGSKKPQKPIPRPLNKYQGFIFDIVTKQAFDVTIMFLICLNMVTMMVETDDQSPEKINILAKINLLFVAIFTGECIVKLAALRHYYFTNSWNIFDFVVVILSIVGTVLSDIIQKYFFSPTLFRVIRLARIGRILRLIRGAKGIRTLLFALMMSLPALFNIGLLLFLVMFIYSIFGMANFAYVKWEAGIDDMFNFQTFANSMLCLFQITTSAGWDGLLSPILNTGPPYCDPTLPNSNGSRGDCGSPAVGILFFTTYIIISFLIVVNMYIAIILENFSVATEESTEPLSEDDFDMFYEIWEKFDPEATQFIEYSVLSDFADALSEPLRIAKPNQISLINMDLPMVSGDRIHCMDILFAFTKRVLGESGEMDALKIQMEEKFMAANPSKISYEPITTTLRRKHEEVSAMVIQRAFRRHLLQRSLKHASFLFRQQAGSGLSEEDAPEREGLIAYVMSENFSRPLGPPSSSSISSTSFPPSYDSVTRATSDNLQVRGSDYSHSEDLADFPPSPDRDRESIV

[6] = target: Sodium-dependent serotonin transporter (Homo sapiens, UniProt P31645); assay: Inhibition of SERT (unknown origin)
Sequence of Sodium-dependent serotonin transporter (P31645 whole entry): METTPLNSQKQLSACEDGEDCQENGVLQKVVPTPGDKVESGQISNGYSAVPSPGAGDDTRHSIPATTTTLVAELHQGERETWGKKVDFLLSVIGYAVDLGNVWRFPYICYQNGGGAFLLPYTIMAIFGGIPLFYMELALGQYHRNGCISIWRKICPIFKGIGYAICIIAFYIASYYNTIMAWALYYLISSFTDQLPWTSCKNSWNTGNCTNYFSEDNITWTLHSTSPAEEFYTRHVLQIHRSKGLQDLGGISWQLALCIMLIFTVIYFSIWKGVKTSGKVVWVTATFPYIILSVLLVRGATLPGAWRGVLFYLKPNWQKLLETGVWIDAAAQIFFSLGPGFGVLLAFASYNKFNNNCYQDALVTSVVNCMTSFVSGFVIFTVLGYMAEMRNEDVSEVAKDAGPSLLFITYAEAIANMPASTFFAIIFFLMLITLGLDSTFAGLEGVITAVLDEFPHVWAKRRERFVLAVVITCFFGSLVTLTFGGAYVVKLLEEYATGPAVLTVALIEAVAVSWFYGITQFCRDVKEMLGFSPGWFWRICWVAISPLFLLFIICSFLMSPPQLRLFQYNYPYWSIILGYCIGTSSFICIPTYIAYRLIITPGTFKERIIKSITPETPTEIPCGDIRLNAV

[7] = Induction of phospholipidosis in human HepG2 cells; format: cell-based; settings: read-out: A50
[8] = target: Sodium-dependent noradrenaline transporter (Homo sapiens, UniProt P23975); assay: Inhibition of NET (unknown origin) expressed in HEK293 cells assessed as reduction in norepinephrine reuptake; format: cell-based
Sequence of Sodium-dependent noradrenaline transporter (P23975 whole entry): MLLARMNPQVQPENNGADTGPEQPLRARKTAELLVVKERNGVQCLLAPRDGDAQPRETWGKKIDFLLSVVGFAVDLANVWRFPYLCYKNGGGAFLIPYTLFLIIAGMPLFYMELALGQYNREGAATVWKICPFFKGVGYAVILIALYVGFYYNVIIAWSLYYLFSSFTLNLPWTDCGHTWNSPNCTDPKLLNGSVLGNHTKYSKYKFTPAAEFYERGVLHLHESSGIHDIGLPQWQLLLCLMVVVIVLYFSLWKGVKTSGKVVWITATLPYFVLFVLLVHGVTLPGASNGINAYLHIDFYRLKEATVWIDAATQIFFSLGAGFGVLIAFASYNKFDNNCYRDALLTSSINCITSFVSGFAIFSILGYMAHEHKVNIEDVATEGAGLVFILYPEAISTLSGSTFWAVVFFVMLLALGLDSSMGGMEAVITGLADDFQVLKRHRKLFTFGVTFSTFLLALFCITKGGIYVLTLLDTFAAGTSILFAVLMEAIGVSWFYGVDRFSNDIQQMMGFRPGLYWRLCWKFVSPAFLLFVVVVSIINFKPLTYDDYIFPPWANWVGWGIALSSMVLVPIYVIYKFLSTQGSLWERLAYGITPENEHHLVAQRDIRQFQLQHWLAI

[9] = target: Voltage-gated inwardly rectifying potassium channel KCNH2 (Homo sapiens, UniProt Q12809); assay: Inhibition of human ERG
[10] = Plasma clearance in rat at 0.5 mg/kg, iv administered as cassette dose or 2 mg/kg, po; format: ADME, organism-based
[11] = Volume of distribution in rat at 0.5 mg/kg, iv administered as cassette dose or 2 mg/kg, po; format: ADME, organism-based; settings: in vivo
[12] = Half life in rat at 0.5 mg/kg, iv administered as cassette dose or 2 mg/kg, po; format: ADME, organism-based; settings: in vivo
[13] = Volume of distribution in rat at 1 mg/kg, iv or 2 mg/kg, po; format: ADME, organism-based; settings: in vivo
[14] = Plasma clearance in rat at 1 mg/kg, iv or 2 mg/kg, po; format: ADME, organism-based
[15] = Half life in rat at 1 mg/kg, iv or 2 mg/kg, po; format: ADME, organism-based; settings: in vivo
[16] = test system: Rattus norvegicus; assay: Total dose normalized AUC in rat 2 mg/kg, po; format: ADME, organism-based; settings: in vivo
[17] = Oral bioavailability in rat 2 mg/kg; format: ADME, organism-based; settings: in vivo
[18] = test system: Rattus norvegicus; assay: Unbound clearance in rat at 1 mg/kg, iv or 2 mg/kg, po; format: ADME, organism-based; settings: in vivo
[19] = test system: Rattus norvegicus; assay: Unbound dose normalized AUC in rat 2 mg/kg, po; format: ADME, organism-based; settings: in vivo
[20] = Unbound fraction in rat at 1 mg/kg, iv or 2 mg/kg, po; format: ADME, organism-based; settings: in vivo
[21] = Plasma clearance in dog at 0.5 mg/kg, iv or 2 mg/kg, po; format: ADME, organism-based, Canis lupus familiaris
[22] = Plasma clearance in rhesus monkey at 0.5 mg/kg, iv or 2 mg/kg, po; format: ADME, organism-based, Macaca mulatta
[23] = test system: Canis familiaris; assay: Unbound clearance in dog at 0.5 mg/kg, iv or 2 mg/kg, po; format: ADME, organism-based, Canis lupus familiaris; settings: in vivo
[24] = test system: Rhesus monkey; assay: Unbound clearance in rhesus monkey at 0.5 mg/kg, iv or 2 mg/kg, po; format: ADME, organism-based, Macaca mulatta; settings: in vivo
[25] = Volume of distribution in dog at 0.5 mg/kg, iv or 2 mg/kg, po; format: ADME, organism-based, Canis lupus familiaris; settings: in vivo
[26] = Volume of distribution in rhesus monkey at 0.5 mg/kg, iv or 2 mg/kg, po; format: ADME, organism-based, Macaca mulatta; settings: in vivo
[27] = Half life in dog at 0.5 mg/kg, iv or 2 mg/kg, po; format: ADME, organism-based, Canis lupus familiaris; settings: in vivo
[28] = Half life in rhesus monkey at 0.5 mg/kg, iv or 2 mg/kg, po; format: ADME, organism-based, Macaca mulatta; settings: in vivo
[29] = test system: Canis familiaris; assay: Total dose normalized AUC in dog at 2 mg/kg, po; format: ADME, organism-based, Canis lupus familiaris; settings: in vivo
[30] = test system: Rhesus monkey; assay: Total dose normalized AUC in rhesus monkey at 2 mg/kg, po; format: ADME, organism-based, Macaca mulatta; settings: in vivo
[31] = test system: Canis familiaris; assay: Unbound dose normalized AUC in dog at 2 mg/kg, po; format: ADME, organism-based, Canis lupus familiaris; settings: in vivo
[32] = test system: Rhesus monkey; assay: Unbound dose normalized AUC in rhesus monkey at 2 mg/kg, po; format: ADME, organism-based, Macaca mulatta; settings: in vivo
[33] = Oral bioavailability in dog at 2 mg/kg; format: ADME, organism-based, Canis lupus familiaris; settings: in vivo
[34] = Oral bioavailability in rhesus monkey at 2 mg/kg; format: ADME, organism-based, Macaca mulatta; settings: in vivo
[35] = Unbound fraction in dog at 0.5 mg/kg, iv or 2 mg/kg, po; format: ADME, organism-based, Canis lupus familiaris; settings: in vivo
[36] = Unbound fraction in rhesus monkey at 0.5 mg/kg, iv or 2 mg/kg, po; format: ADME, organism-based, Macaca mulatta; settings: in vivo
[37] = Stability in dog liver microsomes assessed as parent compound remaining after 45 mins; format: ADME, Canis lupus familiaris, microsome; settings: read-out: Stability
[38] = Stability in rat liver microsomes assessed as parent compound remaining after 45 mins; format: ADME, microsome; settings: read-out: Stability
[39] = Stability in human liver microsomes assessed as parent compound remaining after 45 mins; format: ADME, microsome; settings: read-out: Stability
[40] = Stability in rhesus monkey liver microsomes assessed as parent compound remaining after 45 mins; format: ADME, Macaca mulatta, microsome; settings: read-out: Stability
[41] = Stability in human hepatocytes assessed as parent compound remaining up to 60 mins; format: ADME, cell-based, Hepatocyte; settings: read-out: Stability
[42] = Stability in dog hepatocytes assessed as parent compound remaining up to 60 mins; format: ADME, cell-based, Canis lupus familiaris, Hepatocyte; settings: read-out: Stability
[43] = Stability in rat hepatocytes assessed as parent compound remaining up to 60 mins; format: ADME, cell-based, Hepatocyte; settings: read-out: Stability
[44] = Stability in rhesus monkey hepatocytes assessed as parent compound remaining up to 60 mins; format: ADME, cell-based, Macaca mulatta, Hepatocyte; settings: read-out: Stability
[45] = test system: Rattus norvegicus; assay: In vivo agonist activity at beta3-AR in po dosed rat; format: functional, organism-based
[46] = test system: Rattus norvegicus; assay: Effect on nor-epinephrine level in rat brain at 10 mg/kg, po by microdialysis method; format: ADME, organism-based; settings: in vivo
[47] = test system: Rattus norvegicus; assay: Induction of nor-epinephrine efflux in medial prefrontal cortex of rat at 100 mg/kg, po measured 1 hr post dose by microdialysis method relative to control; format: ADME, organism-based; settings: in vivo

Cc1nnc(-c2cccc(CN3CCN(C(=O)c4ccc(C[C@@H]5CC[C@H]([C@H](O)c6ccccc6)N5)cc4)CC3)n2)o1 gave an EC50 [1] of 0.0025 µM, an Emax [2] of 109% and an IC50 [3] greater than 20 µM. It also gave an IC50 [4] greater than 20 µM, an IC50 [5] greater than 30 µM and an IC50 [6] greater than 10 µM. The AC50 [7] was 68 µM and the EC50 [8] was 0.254 µM.

Cc1noc(-c2cccc(CN3CCN(C(=O)c4ccc(C[C@@H]5CC[C@H]([C@H](O)c6ccccc6)N5)cc4)CC3)n2)n1 gave an EC50 [1] of 0.00032 µM, an Emax [2] of 99% and an IC50 [3] greater than 20 µM. For the same compound, the IC50 [4] was greater than 20 µM, the IC50 [9] was greater than 60 µM and the IC50 [5] was greater than 30 µM. For the same compound, the IC50 [6] was 8.79 µM, the EC50 [8] was 0.251 µM and the clearance [10] was 10.9 L/h/kg. For the same compound, the Vd [11] was 19 L/kg and the half-life [12] was 1.8 h.

With O=C(c1ccc(C[C@@H]2CC[C@H]([C@H](O)c3ccccc3)N2)cc1)N1CCN(Cc2ncn(CC(F)F)n2)CC1 the EC50 [1] was 0.0029 µM, the Emax [2] was 108% and the IC50 [3] was greater than 20 µM. It also gave an IC50 [4] greater than 20 µM, an IC50 [5] greater than 30 µM and an IC50 [6] greater than 10 µM. For the same compound, the EC50 [8] was 0.026 µM, the Vd [13] was 57 L/kg and the clearance [14] was 6.66 L/h/kg. For the same compound, the half-life [15] was 7.3 h, the AUC/dose [16] was 0.29 µM·h/mg/kg and the bioavailability [17] was less than 1%.

With O=C(c1ccc(C[C@@H]2CC[C@H]([C@H](O)c3ccccc3)N2)cc1)N1CCN(Cc2nnn(CC(F)(F)F)n2)CC1 the EC50 [1] was 0.0019 µM, the Emax [2] was 98% and the IC50 [3] was greater than 20 µM. The IC50 [4] was greater than 20 µM, the IC50 [9] was 29.9 µM and the IC50 [5] was greater than 30 µM. It also gave an IC50 [6] greater than 10 µM, an AC50 [7] of 72 µM and an EC50 [8] of 0.627 µM. For the same compound, the Vd [13] was 17 L/kg, the clearance [14] was 5.88 L/h/kg and the CL free [18] was 9.06 L/h/kg. It also gave a half-life [15] of 2.8 h, an AUC/dose [16] of 0.14 µM·h/mg/kg and a fAUC/dose [19] of 0.09 µM·h/mg/kg. The bioavailability [17] was 46%, the fraction unbound [20] was 0.65 and the clearance [21] was 1.32 L/h/kg. The clearance [22] was 1.14 L/h/kg, the CL free [23] was 2.1 L/h/kg and the CL free [24] was 2.58 L/h/kg. For the same compound, the Vd [25] was 11 L/kg, the Vd [26] was 5.8 L/kg and the half-life [27] was 6.9 h. It also gave a half-life [28] of 6.5 h, an AUC/dose [29] of 1.9 µM·h/mg/kg and an AUC/dose [30] of 0.09 µM·h/mg/kg. The fAUC/dose [31] was 1.2 µM·h/mg/kg, the fAUC/dose [32] was 0.04 µM·h/mg/kg and the bioavailability [33] was 100%. It also gave a bioavailability [34] of 5.4%, a fraction unbound [35] of 0.63 and a fraction unbound [36] of 0.44. For the same compound, the remaining at 0.75 h [37] was 85%, the remaining at 0.75 h [38] was 71% and the remaining at 0.75 h [39] was 42%. The remaining at 0.75 h [40] was 19%, the remaining at 1 h [41] was 92% and the remaining at 1 h [42] was 100%. The remaining at 1 h [43] was 73%, the remaining at 1 h [44] was 50% and the EC50 [45] was 4.5 µM. The Activity [46] was “Non-Toxic” and the “fold change (FC)” value [47] was 2.

With O=C(c1ccc(C[C@@H]2CC[C@H]([C@H](O)c3ccccc3)N2)cc1)N1CCN(Cc2ncn(CC(F)(F)F)n2)CC1 the EC50 [1] was 0.0016 µM, the Emax [2] was 113% and the IC50 [3] was greater than 20 µM. The IC50 [4] was greater than 20 µM, the IC50 [9] was greater than 60 µM and the IC50 [5] was greater than 30 µM. The IC50 [6] was greater than 10 µM, the EC50 [8] was 0.065 µM and the Vd [13] was 38 L/kg. For the same compound, the clearance [14] was 6.3 L/h/kg, the half-life [15] was 5.4 h and the AUC/dose [16] was 0.3 µM·h/mg/kg. It also gave a bioavailability [17] of less than 1%.

Reference: ChEMBL document CHEMBL4002615, “Investigation of piperazine benzamides as human β3 adrenergic receptor agonists for the treatment of overactive bladder” (Bioorg Med Chem Lett, 2017)
